Screening results from PubChem BioAssay.
SENP7 block: SENP7 protease inhibition | Q9BQF6 | recombinant SENP7, Z-RLRGG-aminoluciferin luminescence, 40 min | inhibition, % at 5 µM | actives 1.5% (n = 330,000) | AID 434973;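 active = inhibition above about 50% at the single test dose, limit read from the data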;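 also: plate controls were DMSO with enzyme for no effect and no enzyme buffer wells for full effect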
SENP8 block-1: blocks human SENP8 cleavage of Nedd8 substrate | recombinant SENP8, Nedd8 substrate fluorescence | AID 602440 | Q96LD8 | actives 0.64% (n = 360,000) | inhibition, % at 20 µM; in the data active = inhibition mostly above about 40%, no sharp cut-off; inactive = mostly below about 27%
SENP8 block-2: SENP8 protease inhibition; Q96LD8; purified SENP8, Z-RLRGG-aminoluciferin cleavage, luminescence; inhibition, % at 10 µM; actives 1.2% (n = 330,000); AID 2540; in the data active = inhibition above about 50%
SENP1 FRET inh: inhibitors of human SENP1 SUMO protease catalytic domain; recombinant SENP1 catalytic domain, CyPet-SUMO1-YPet FRET cleavage; inhibition, % at 10 µM; AID 624204; actives 0.21% (n = 360,000);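 active = inhibition at least 30% at 10 µM, raw YFP signal under a set limit, fluorescence ratio 0.5 to 1.5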;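 also: 0% = enzyme with DMSO and 100% = no enzyme wells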
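Material – human SENP1 catalytic domain · Input – SENP1 enzyme, 20 pM final · Compound dosing – single concentration of 10 µM compound, 0.5% DMSO final · Timing – enzyme reaction for 50 min at room temperature, dark · Measured by – FRET fluorescence in CFP and YFP emission channels · Control set – no-enzyme wells low, DMSO-plus-enzyme wells high control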
SENP6 block: blocks the human protease SENP6; Recombinant SENP6 catalytic domain, aminoluciferin luminescence; actives 1.8% (n = 330,000); Q9GZR1; inhibition, % at 10 µM;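 active = inhibition above about 50% at the single tested dose, limit read from the data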;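 also: plate controls were DMSO wells with enzyme for no effect and DMSO wells lacking enzyme for full effect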
Apaf-1 inh: blocks human Apaf-1 apoptosome activity; O14727; reconstituted apoptosome caspase-3 activity, DEVD-Rh110 fluorescence; inhibition, % at 20 µM; actives 0.71% (n = 330,000); active = inhibition of at least 40% at 20 µM;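 also: plate controls were DMSO wells for no effect and DEVD-CHO caspase inhibitor wells for full effect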
Target sequence (O14727 whole entry, looked up): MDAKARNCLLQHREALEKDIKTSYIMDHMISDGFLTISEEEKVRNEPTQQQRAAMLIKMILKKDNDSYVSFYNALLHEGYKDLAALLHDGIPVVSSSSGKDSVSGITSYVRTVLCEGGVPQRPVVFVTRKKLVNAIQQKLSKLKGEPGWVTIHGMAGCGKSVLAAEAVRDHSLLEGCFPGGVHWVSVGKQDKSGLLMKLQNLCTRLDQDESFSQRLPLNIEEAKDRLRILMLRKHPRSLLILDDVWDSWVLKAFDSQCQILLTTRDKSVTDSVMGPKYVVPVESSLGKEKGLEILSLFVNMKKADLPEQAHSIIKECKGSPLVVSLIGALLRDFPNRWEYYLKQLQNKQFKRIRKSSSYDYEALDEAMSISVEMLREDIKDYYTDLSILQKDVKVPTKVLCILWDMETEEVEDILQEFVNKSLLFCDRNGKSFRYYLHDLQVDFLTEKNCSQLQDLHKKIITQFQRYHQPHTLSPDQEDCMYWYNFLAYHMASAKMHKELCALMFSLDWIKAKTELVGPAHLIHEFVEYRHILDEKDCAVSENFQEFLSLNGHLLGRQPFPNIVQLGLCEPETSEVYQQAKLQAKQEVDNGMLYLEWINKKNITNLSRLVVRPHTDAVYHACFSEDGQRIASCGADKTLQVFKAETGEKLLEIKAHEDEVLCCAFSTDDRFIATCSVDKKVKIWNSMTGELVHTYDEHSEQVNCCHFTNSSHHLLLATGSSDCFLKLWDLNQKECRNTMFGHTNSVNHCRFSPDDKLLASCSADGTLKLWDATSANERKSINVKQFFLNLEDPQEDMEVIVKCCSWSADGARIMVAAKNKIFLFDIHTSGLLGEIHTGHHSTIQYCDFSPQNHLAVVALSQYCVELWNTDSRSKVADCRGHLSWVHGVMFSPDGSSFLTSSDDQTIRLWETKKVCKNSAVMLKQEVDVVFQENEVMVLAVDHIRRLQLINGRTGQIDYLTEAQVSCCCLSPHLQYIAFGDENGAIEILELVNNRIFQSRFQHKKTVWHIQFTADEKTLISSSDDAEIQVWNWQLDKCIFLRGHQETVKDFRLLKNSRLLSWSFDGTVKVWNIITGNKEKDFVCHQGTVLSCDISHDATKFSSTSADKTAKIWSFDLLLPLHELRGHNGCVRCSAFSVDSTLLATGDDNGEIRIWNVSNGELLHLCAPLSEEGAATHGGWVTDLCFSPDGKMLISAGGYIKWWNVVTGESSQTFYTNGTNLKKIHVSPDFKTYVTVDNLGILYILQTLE
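Material: cell-free apoptosome with Apaf-1, procaspase-3 and caspase-9; Buffer or medium: Hepes pH 7.5 with detergent and BSA; Reagent: cytochrome c trigger plus (Z-DEVD)2-Rh110 caspase-3 substrate; Times: compound with Apaf-1, dATP, procaspase-3 30 min, then 50 min reaction, room temperature; Technique: Rh110 fluorescence intensity.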
SENP8 conf-1: confirmation of human SENP8 protease inhibitors | Recombinant SENP8, Z-RLRGG-aminoluciferin luminescence, 60 min | actives 40% (n = 6,200) | shares compounds with SENP7 block | inhibition, % at 12.5 µM;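 active = mean inhibition across replicates above about 50%, limit read from the data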
SENP6 conf: confirmation of human SENP6 protease inhibitors; shares compounds with SENP7 block; recombinant SENP6, Z-RLRGG-aminoluciferin luminescence; actives 58% (n = 6,200); AID 488915; inhibition, % at 12.5 µM
SENP7 confirm: human SENP7 inhibition, confirmed | recombinant SENP7, Z-RLRGG-aminoluciferin luminescence, 40 min | AID 488917 | inhibition, % at 12.5 µM | shares compounds with SENP7 block | actives 69% (n = 6,200)
Casp3 select: caspase-3 inhibition (SENP selectivity assay) | purified caspase-3, Z-DEVD-aminoluciferin luminescence, 60 min | AID 488918 | inhibition, % at 12.5 µM | actives 60% (n = 6,200) | shares compounds with SENP7 block;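 active = mean inhibition above about 50%, limit read from the data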;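 also: plate controls were enzyme with DMSO for no effect and wells without caspase-3 for full effect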
SENP luc ctr: interferes with luciferase luminescence in SENP counter-screen; shares compounds with SENP7 block; actives 39% (n = 6,200); inhibition, % at 12.5 µM; AID 488919; Pre-incubated SENP8/Z-RLRGG-aminoluciferin, luciferase luminescence interference;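 active = mean inhibition above about 50% when retested at one dose, limit read from the data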;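 also: plate controls were DMSO wells with completed reaction for no effect and substrate without enzyme for full effect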
Apaf-1 inh conf2: Apaf-1 inhibition, single-dose confirmed | actives 25% (n = 1,800) | shares compounds with Apaf-1 inh | reconstituted apoptosome, caspase-3 DEVD-Rh110 fluorescence | inhibition, % at 20 µM;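 active = mean inhibition of at least 40% at 20 µM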;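 also: plate controls were DMSO wells for no effect and DEVD-CHO caspase inhibitor control wells for full effect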
Rh110 quench: interferes with Rh110 fluorescence, flagging false Apaf-1 inhibitors; 1,800 tested, under 10 active; shares compounds with Apaf-1 inh; activation (fluorescence interference), % at 20 µM; Rh110 fluorescence interference, quenched caspase reaction;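 active = signal rise of 40% or more at 20 µM, treated as a fluorescence artifact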
Apaf1 inh interf: shows fluorescence interference in the Apaf-1 inhibitor assay format; shares compounds with Apaf-1 inh; fluorescence interference counterscreen, Apaf-1 assay format; IC50, µM; 460 tested, under 10 active; AID 588538; call rule not given here
SENP8 conf-2: confirmation of human SENP8 protease inhibitors; inhibition, % at 25 µM; actives 15% (n = 1,400); shares compounds with SENP8 block-1; purified SENP8, Nedd8-AMC/pro-Nedd8 cleavage fluorescence, 30 min; in the data active = inhibition mostly above about 39%, no sharp cut-off; inactive = mostly below about 34%
SENP1 inh conf: confirmation of human SENP1 SUMO protease inhibitors; shares compounds with SENP1 FRET inh; recombinant SENP1, CyPet-SUMO1-YPet FRET cleavage; inhibition, % at 10 µM; actives 34% (n = 520); in the data active = inhibition mostly above about 35%, no sharp cut-off; inactive = mostly below about 32%;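 also: 0% = enzyme with DMSO and 100% = no enzyme control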
SENP1 kinetic: SENP1 (human) inhibition, kinetic confirmation; recombinant SENP1, CyPet-SUMO1-YPet FRET kinetic cleavage; actives 26% (n = 520); inhibition, % at 10 µM; AID 651690; shares compounds with SENP1 FRET inh; in the data active = inhibition mostly above about 32%, no sharp cut-off; inactive = mostly below about 29%;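 also: 0% = DMSO with enzyme and 100% = no enzyme substrate only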
The depositor's hits bear a star; / = no result shown. In the library only some 2.9% were active in any assay of this set; here they are far more common.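 The calls were made as follows, unless noted: active = mean inhibition above about 50% in the one-dose retest (limit read from the data); inactive = the rest.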

SMILES	SENP7 block	SENP8 block-1	SENP8 block-2	SENP1 FRET inh	SENP6 block	Apaf-1 inh	SENP8 conf-1	SENP6 conf	SENP7 confirm	Casp3 select	SENP luc ctr	Apaf-1 inh conf2	Rh110 quench	others
c1ccc2c(c1)CN(Cc1ccc3c(c1)OCO3)Cc1cnnn1-2	/	-3.4	/	3.2	/	/	/	/	/	/	/	/	/
S=P(NCCSCc1ccccc1)(N1CC1)N1CC1	/	19.0	/	0.6	/	/	/	/	/	/	/	/	/
COC(=O)C1=C(c2ccccc2OCc2ccccc2)C[C@@H]2CC[C@H]1N2C(=O)NC1CCN(Cc2ccccc2)CC1	-2.4	20.4	-6.3	1.6	4.0	38.5	/	/	/	/	/	/	/
O=C1Nc2ccccc2Oc2ccccc21	/	9.9	/	1.5	/	/	/	/	/	/	/	/	/
O=S1(=O)N(CCN2CC=C(c3c[nH]c4cc(F)ccc34)CC2)c2cccc3c2N1CCC3	-7.7	-168.1	-10.6	-46.3	-16.0	50.8*	/	/	/	/	/	15.0	-4.1
COc1ccc(NC2=NCCCS2)cc1OC	-11.0	6.8	-7.2	0.1	-5.0	6.2	/	/	/	/	/	/	/
COc1ccc(C[C@@H]2c3cc(O)c(OC)cc3CCN2C)cc1O	-5.6	8.9	-3.3	0.5	-3.6	-1.7	/	/	/	/	/	/	/
CCC(C)NC(=O)c1c(N)n(CC2CCCO2)c2nc3ccccc3nc12 (configuration not stated)	71.8*	-270.4	83.0*	-20.1	87.6*	94.5*	7.3	40.7	33.9	9.2	5.8	55.5*	12.5	Apaf1 inh interf=>100
O=c1[nH]c(=S)[nH]c(O)c1N=Nc1ccc2c(c1)OCCO2	92.1*	41.8*	87.0*	36.3*	91.5*	-6.3	1.2	24.7	55.0*	64.2*	-1.1	/	/	SENP8 conf-2=5.8
Fc1ccccc1CNC1CN2CCC1CC2 (configuration not stated)	12.5	24.4	5.1	0.8	-1.4	-23.2	/	/	/	/	/	/	/
COc1cc2c(cc1O)[C@@H]1Cc3ccc(OC)c(O)c3CN1CC2	49.4	80.0*	64.3*	-2.9	73.6*	93.0*	9.5	29.4	16.9	6.0	3.5	58.3*	-4.0	Apaf1 inh interf=>100
O=[N+]([O-])c1ccc(NCCCN2CCOCC2)c2ncccc12	5.3	24.0	-9.8	-14.6	15.6	40.4*	/	/	/	/	/	6.3	1.9
CC(C)(O)C1C2OC(=O)C1C1(O)CC3OC34C(=O)OC2C14C (configuration not stated)	/	10.4	/	0.6	/	/	/	/	/	/	/	/	/
O=C1NCN(c2ccccc2)C12CCN(C(c1cccc3ccccc13)c1nnnn1-c1ccc3c(c1)OCCO3)CC2 (configuration not stated)	/	16.4	/	1.3	/	/	/	/	/	/	/	/	/
COc1ccc(N=Nc2c(O)[nH]c(=S)[nH]c2=O)cc1	66.3*	20.6	65.6*	47.8*	76.0*	9.7	26.7	79.4*	51.2*	77.6*	6.8	/	/	SENP1 inh conf=43.3*;SENP1 kinetic=29.4
Clc1cccc(N2Cc3cc(-c4ccccc4)ccc3-n3nncc3C2)c1	/	3.2	/	3.8	/	/	/	/	/	/	/	/	/
COCCCn1c(N)c(C(=O)NCc2ccco2)c2nc3ccccc3nc21	87.0*	/	90.5*	/	92.8*	94.6*	15.3	26.1	17.2	-1.3	-0.8	19.2	6.9
CC12CCC3C(CCC4(O)CC(O)CCC34C=NO)C1(O)CCC2C1=COC(=O)C1 (configuration not stated)	/	11.4	/	3.4	/	/	/	/	/	/	/	/	/
COCCCn1c(N)c(C(=O)Nc2sc3c(c2C(=O)OC)CCCC3)c2nc3ccccc3nc21	71.2*	-269.3	88.8*	-24.6	91.4*	90.2*	1.4	6.6	16.4	7.4	3.4	26.0	9.8
COCCNC(=O)c1c(NC(=O)c2ccco2)n(Cc2ccccc2)c2nc3ccccc3nc12	24.7	-404.4	2.2	-19.1	20.4	52.8*	/	/	/	/	/	18.1	9.8
COCCNC(=O)c1c(N)n(Cc2ccco2)c2nc3ccccc3nc12	4.6	-274.2	-0.1	-21.3	-7.0	9.9	/	/	/	/	/	/	/
O=[N+]([O-])c1ccc(N2CCCNCC2)c2ncccc12	31.3	33.1	11.7	-3.4	13.8	44.9*	/	/	/	/	/	18.2	13.3
CN1CCc2cc3c(c4c2C1Cc1ccccc1-4)OCO3 (configuration not stated)	50.2*	-293.2	63.6*	-26.6	70.1*	90.9*	/	/	/	/	/	67.5*	8.6	Apaf1 inh interf=>100
COC(=O)C1=C(c2ccc(F)cc2OCc2ccccc2)C[C@@H]2CC[C@H]1N2C(=O)NC1CCN(Cc2ccccc2)CC1	4.2	17.4	-1.0	2.7	5.9	53.1*	/	/	/	/	/	8.7	-3.6
CCC(C)NC(=O)c1c(N)n(CCCOC)c2nc3ccccc3nc12 (configuration not stated)	89.8*	-265.3	92.0*	-29.8	86.4*	90.9*	40.3	83.0*	74.3*	16.5	17.9	59.4*	8.8	Apaf1 inh interf=>100
Ic1ccccc1CN[C@@H]1C2CCN(CC2)[C@@H]1C(c1ccccc1)c1ccccc1	5.5	10.7	-6.2	4.9	3.1	50.2*	/	/	/	/	/	12.9	4.8
Clc1ccc(CCC(Cn2ccnc2)Sc2c(Cl)cccc2Cl)cc1 (configuration not stated)	-7.7	9.3	9.1	-1.6	-0.7	24.5	/	/	/	/	/	/	/
